Data: ChEMBL document CHEMBL3763053, “Synthesis of diacylated γ-glutamyl-cysteamine prodrugs, and in vitro evaluation of their cytotoxicity and intracellular delivery of cysteamine” (Eur J Med Chem, 2016)

Columns and labels:
[1] = Prodrug activation in human PT37 cells assessed as intracellular cysteamine-CMQT formation at 20 uM incubated for 2 to 24 hrs by HPLC analysis; format: cell-based; conditions: pt37, 20 µM
Method in brief: (§1)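 PT37 normal human proximal tubule cells were grown in DMEM/F12 with 2 mM L-glutamine, penicillin-streptomycin and 10% heat-inactivated FCS at 37 °C under 5% CO2. Confluent monolayers got […] test agent in medium at 37 °C for 0, 2, 6, 16 or 24 h. Cells were trypsin-harvested, lysed and centrifuged. Pellet protein was measured by Bradford against BSA standards. Supernatant thiols were reduced with NaBH4, derivatised with CMQT and analysed by HPLC with UV and fluorescence detection. Results are nmol/mg protein, n=3.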

[2] = tested on: Serum; test: Prodrug activation in fetal bovine serum containing medium assessed as cysteamine formation after 24 hrs by LC-MS analysis; set-up: species or system Bos taurus; conditions: cattle
Method in brief: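 Prodrug was incubated in medium containing fetal bovine serum for up to 24 h. Hydrolysis and cysteamine release were monitored by LC-MS.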

[3] = tested on: HaCaT; test: Cytotoxicity against human HaCaT cells assessed as reduction in cell viability after 48 hrs by MTT assay; format: cell-based
Method in brief: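 HaCaT keratinocytes were exposed for 48 h at 37 °C under 5% CO2 to test agents dissolved in medium. Nine twofold serial dilutions ran from 500 down to 1.95. Cells were then rinsed with PBS (pH 7.4) and given MTT at 0.5 mg/mL in PBS for 10 min in the dark, then read at 595 nm. Survival is a percentage of control wells, averaged over 12 replicates. EC50 came from non-linear regression of dose-response curves.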

[4] = Dissociation constant, pKa of compound at pH 2 to 12 at 1 to 2 mg by potentiometric titration method; format: physicochemical
Method in brief: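 Accurately weighed sample loaded into an automated Sirius T3 for pH-metric analysis, using automated acid-base titration. The pKa was computed from the titration data. The value is the mean of 3 titrations.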

[5] = Lipophilicity, log D of compound at pH 7.4; conditions: buffer
[6] = physchem; conditions: octanol/water, pH 2
[7] = Prodrug activation in human PT37 cells assessed as intracellular cysteamine-CMQT formation per mg protein at 20 uM after 6 hrs by HPLC analysis; format: cell-based; conditions: pt37, 6 h; method in brief: as §1
[8] = Prodrug activation in human PT37 cells assessed as intracellular cysteamine-CMQT formation per mg protein at 20 uM after 24 hrs by HPLC analysis; format: cell-based; conditions: pt37, 24 h; method in brief: as §1
[9] = Drug metabolism in water assessed as oxidation of cysteamine by measuring cysteamine-CMQT level at pH 4.66 at 0.01 M after 1 hr by HPLC-UV method; format: physicochemical; conditions: buffer, pH 4.66, 1 h
[10] = Drug metabolism in water assessed as oxidation of cysteamine by measuring cysteamine-CMQT level at pH 4.66 at 0.01 M after 3 hrs by HPLC-UV method; format: physicochemical; conditions: buffer, pH 4.66, 3 h
[11] = Prodrug activation in human PT37 cells assessed as intracellular cysteamine-CMQT formation at 20 uM after 2 hrs by HPLC analysis; format: cell-based; conditions: pt37, 2 h; method in brief: as §1

Drug metabolism [1]	pKa [4]	logD [5]	logP [6]	Compound	EC50 ([3]; Homo sapiens, HaCaT, 48 h) [µM]	other results
metabolite_notdetected				Cl.Cl.NCCS		
				N[C@@H](CCC(=O)NCCS)C(=O)O		Drug metabolism [2]: metabolite_notdetected
metabolite_detected	8.9	-0.29	1.22	CCOC(=O)[C@@H](N)CCC(=O)NCCSC(=O)C(C)(C)C.Cl	228	
metabolite_detected	8.94	-1.44	0.11	CCOC(=O)[C@@H](N)CCC(=O)NCCSC(C)=O.Cl	1730	Drug metabolism [2]: metabolite_notdetected
				CCCOC(=O)[C@@H](N)CCC(=O)NCCSC(=O)C(C)(C)C	152	
				CCCOC(=O)[C@@H](N)CCC(=O)NCCSC(=O)c1ccccc1	75	
metabolite_detected	8.8	-1.21	0.21	CCCOC(=O)[C@@H](N)CCC(=O)NCCSC(C)=O.Cl	548	
metabolite_detected	8.85	-0.37	1.09	CCOC(=O)[C@@H](N)CCC(=O)NCCSC(=O)c1ccccc1.Cl	331	
				CCCCOC(=O)[C@@H](N)CCC(=O)NCCSC(=O)c1ccccc1	97	
metabolite_detected	8.69	-0.88	0.43	CCCCOC(=O)[C@@H](N)CCC(=O)NCCSC(C)=O.Cl	563	
				CCCCOC(=O)[C@@H](N)CCC(=O)NCCSC(=O)C(C)(C)C	102	
	8.15			Cl.NCCS [CYSTEAMINE HYDROCHLORIDE]		EC50 ([3]; hacat): 309 µM; Drug metabolism [7]: 0.84 nmol/mg; Drug metabolism [8]: 0.22 nmol/mg; Drug metabolism [9]: 50%; Drug metabolism [10]: metabolite_notdetected; Drug metabolism [11]: metabolite_detected
